# Where “and” joins values, the source holds several entries; their conditions need not be identical. Equal values may be shown once. Read-outs that look alike come from different tables or passages of the source.
# Tests used:
# IP6K family = conditions: cited from earlier work
# [1] = Mouse; ref Ghoshal, et al. Mol Metab. 2016; cited from earlier work
# Aqueous solubility = type: physicochemical
# [2] = Human; ref Ghoshal, et al. Mol Metab. 2016; cited from earlier work
# [3] = test system: 58 kinases (diversity panel); test: Off-target kinase diversity panel at Eurofins; type: biochemical; conditions: 10μM, 58 kinases tested
# Procedure, shortened: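 Kinase panel included metabolically important enzymes, among them GSK3β, AKT, mTOR and PI3K.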
# IP6K2 = biological target: T1, IP6K2 (Homo sapiens, UniProt Q9UHH9); test: ADP-Glo Max assay, purified IP6K2; type: biochemical; conditions: IP6K2 over IP6K1
# T1 sequence (Q9UHH9 1-426): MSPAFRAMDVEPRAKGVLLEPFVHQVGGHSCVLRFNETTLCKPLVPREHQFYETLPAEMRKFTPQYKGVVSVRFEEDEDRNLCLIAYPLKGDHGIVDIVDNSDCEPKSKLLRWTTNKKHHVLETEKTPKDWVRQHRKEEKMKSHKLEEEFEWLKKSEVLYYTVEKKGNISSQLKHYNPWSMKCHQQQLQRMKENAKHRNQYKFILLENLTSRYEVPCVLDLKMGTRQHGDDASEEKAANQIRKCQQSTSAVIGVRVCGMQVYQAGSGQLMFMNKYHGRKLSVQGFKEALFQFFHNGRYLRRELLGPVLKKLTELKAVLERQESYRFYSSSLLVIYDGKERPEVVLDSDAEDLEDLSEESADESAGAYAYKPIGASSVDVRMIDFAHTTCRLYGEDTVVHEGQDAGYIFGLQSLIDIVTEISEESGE
# IP6K3 = biological target: T2, IP6K3 (Homo sapiens, UniProt Q96PC2); test: ADP-Glo Max assay, purified IP6K3; type: biochemical; conditions: IP6K3 over IP6K1
# T2 sequence (Q96PC2 1-410): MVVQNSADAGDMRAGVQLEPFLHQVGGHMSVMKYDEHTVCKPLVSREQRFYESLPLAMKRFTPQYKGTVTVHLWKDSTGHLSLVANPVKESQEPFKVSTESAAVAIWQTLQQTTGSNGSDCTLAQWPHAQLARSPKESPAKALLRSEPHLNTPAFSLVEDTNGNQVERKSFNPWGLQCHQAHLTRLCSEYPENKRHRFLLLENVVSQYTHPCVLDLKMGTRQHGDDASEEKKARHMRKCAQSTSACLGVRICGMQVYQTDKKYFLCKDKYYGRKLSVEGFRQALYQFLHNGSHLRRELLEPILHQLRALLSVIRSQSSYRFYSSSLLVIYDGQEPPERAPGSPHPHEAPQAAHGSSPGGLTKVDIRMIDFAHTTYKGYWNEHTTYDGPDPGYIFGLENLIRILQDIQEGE
Number of kinases not significantly inhibited (inactive) [3] [kinases],Number of kinases potently inhibited ([3]; 3 of RAF/MAPK pathway and casein kinase γ) [kinases],Selectivity (Ki/Ki IP6K1) (IP6K2),Selectivity (Ki/Ki IP6K1) (IP6K3) [fold],Compound,"IP6K selectivity (IP6K family; between IP6K isoforms, ref Padmanabhan, et al. J Biol Chem 2009)",Potency against the IP6K family (IP6K family),Microsome stability (t1/2) [1],Solubility (Aqueous solubility; 2% DMSO),Solubility (Aqueous solubility; aqueous buffers),Microsome stability (t1/2) [2]
,,,,"O=[N+]([O-])c1ccc(CNc2nc(NCc3cccc(C(F)(F)F)c3)nc3[nH]cnc23)cc1 [Compound 1, N2-(m-trifluorobenzyl)-N6-(p-nitrobenzyl) purine]",Not selective ^*,low micromolar potency,Mouse 9 min ^**,Mostly insoluble in 2% DMSO,sparingly soluble,Human 32 min ^**
54,4,~ 25 fold and 25 fold,~50,COc1ccc2c(CCNc3nc(NCc4ccc(=O)[nH]c4)c4nc[nH]c4n3)c[nH]c2c1 [Compound 24],,,,,,

# Reference: publication PMC6745243 (Bioorganic & medicinal chemistry letters, 2019)
